Reference: PMC5414581 (Neuropharmacology, 2017)
“Also recorded” adds a separate entry of the source. Where a SMILES comes first, the peptide text is derived from it. Where no end group is shown, it is not given here. Me2 = N,N-dimethyl-lysine

Experiments:
[1] = target: T1, human NPS receptor, 107I variant (human) (UniProt Q6W5P4)
T1 sequence: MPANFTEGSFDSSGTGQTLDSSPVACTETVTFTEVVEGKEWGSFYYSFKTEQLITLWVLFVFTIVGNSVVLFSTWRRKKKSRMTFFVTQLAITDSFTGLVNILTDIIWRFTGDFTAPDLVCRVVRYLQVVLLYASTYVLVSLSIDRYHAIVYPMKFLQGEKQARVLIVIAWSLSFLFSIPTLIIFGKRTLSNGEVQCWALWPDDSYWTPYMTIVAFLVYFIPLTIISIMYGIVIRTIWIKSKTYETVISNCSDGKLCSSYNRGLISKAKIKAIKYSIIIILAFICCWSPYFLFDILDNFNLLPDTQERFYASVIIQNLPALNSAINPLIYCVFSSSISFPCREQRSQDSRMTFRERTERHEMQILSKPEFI

[2] = system: mice; experiment: Locomotor stimulation; format: in vivo, mouse; settings: RTI-118 50 mg/kg i.p.; compound 4 10 nmole ICV
Outline: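 Mice were habituated 1 h in a 40 × 40 cm infrared-beam open field in a novel room, during the light phase. Test compound in aCSF/0.1% BSA was given ICV into the lateral ventricle under brief isoflurane. Recording began after ≥5 min recovery. The antagonist was given 50 mg/kg i.p. in saline as pretreatment. Misplaced injections were excluded post-mortem. n = 7–11 per group; one-way ANOVA with Dunnett's test.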

[3] = system: mice; experiment: Marble Burying; format: in vivo, mouse
[4] = target: T2, mNPSR (Mus musculus, UniProt Q8BZP8); experiment: cAMP accumulation assay; format: cell-based
T2 sequence (Q8BZP8 1-371): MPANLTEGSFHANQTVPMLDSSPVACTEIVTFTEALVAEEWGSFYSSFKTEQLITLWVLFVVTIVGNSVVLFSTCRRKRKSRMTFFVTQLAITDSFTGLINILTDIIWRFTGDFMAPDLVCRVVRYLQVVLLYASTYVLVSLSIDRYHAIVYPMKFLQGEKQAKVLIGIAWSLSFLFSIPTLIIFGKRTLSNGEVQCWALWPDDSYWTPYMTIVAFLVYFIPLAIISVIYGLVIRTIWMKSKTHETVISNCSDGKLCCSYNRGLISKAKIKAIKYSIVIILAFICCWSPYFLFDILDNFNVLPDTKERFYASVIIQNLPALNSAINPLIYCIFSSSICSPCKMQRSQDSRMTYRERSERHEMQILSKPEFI
Outline: (§1)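 Cells were harvested with versene and suspended in HBSS, 5 mM HEPES, 0.5 mM IBMX, 0.1% BSA, pH 7.4: hNPSR-107N at 8,000/well, hNPSR-107I at 4,000/well, mNPSR at 20,000/well. Agonist was incubated at room temperature for 30 min (human lines) or 1 h (mNPSR). LANCE Ultra TR-FRET detection ran 1 h in the dark. RFU was interpolated to fmol cAMP from a standard curve, and a three-parameter fit gave EC50.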

[5] = target: T2, mNPSR; experiment: Ca+2 mobilization assay, HEK 293T mNPSR cells; format: cell-based
Outline: (§2)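 FLIPR Calcium 5 dye diluted 1:40 in HBSS, 20 mM HEPES, 2.5 mM probenecid, pH 7.4, loaded 45 min at 37 °C. Cells were plated overnight without selection antibiotics: CHO-Gα16 hNPSR-107I/N at 25,000/well and HEK 293T mNPSR at 35,000/well. Cells were pretreated 15 min at 1% DMSO. Test compound or NPS was added during a 60 s read (ex 485/em 525). Peak RFU was fit to a three-parameter logistic curve to give EC50. Bias was taken as Log(max/EC50), calcium versus cAMP, relative to NPS.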

[6] = target: T3, hNPSR-107I (Homo sapiens, UniProt Q6W5P4, N107I); experiment: cAMP accumulation assay; format: cell-based
T3 sequence (Q6W5P4 1-371 N107I): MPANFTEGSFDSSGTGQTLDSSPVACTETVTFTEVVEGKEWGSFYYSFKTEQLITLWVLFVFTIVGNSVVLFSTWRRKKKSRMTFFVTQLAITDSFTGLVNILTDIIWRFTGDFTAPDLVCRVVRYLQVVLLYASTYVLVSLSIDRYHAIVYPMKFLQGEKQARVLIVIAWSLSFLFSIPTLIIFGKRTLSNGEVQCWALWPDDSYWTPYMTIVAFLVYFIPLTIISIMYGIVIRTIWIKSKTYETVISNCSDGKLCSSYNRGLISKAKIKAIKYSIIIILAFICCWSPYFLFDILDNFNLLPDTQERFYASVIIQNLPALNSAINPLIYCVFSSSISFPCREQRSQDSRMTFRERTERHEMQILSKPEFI
Outline: as §1

[7] = target: T3, hNPSR-107I; experiment: Ca+2 mobilization assay, CHO-Gα16 hNPSR-107I cells; format: cell-based
Outline: as §2

[8] = target: T4, hNPSR-107N (Homo sapiens, UniProt Q6W5P4); experiment: cAMP accumulation assay; format: cell-based
T4 sequence (Q6W5P4 1-371): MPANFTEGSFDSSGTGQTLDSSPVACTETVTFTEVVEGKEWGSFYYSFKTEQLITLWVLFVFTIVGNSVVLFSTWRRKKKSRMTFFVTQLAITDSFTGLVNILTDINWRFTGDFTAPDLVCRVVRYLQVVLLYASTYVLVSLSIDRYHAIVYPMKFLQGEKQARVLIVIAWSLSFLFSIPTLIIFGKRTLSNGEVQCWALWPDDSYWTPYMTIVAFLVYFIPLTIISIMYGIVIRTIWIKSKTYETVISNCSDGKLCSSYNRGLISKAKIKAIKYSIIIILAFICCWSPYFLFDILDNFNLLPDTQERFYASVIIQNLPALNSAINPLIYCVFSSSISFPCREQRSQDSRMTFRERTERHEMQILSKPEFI
Outline: as §1

[9] = system: mice; experiment: Light-Dark Box; format: in vivo, mouse; settings: 1 nmole ICV, 5–10 minutes before test
[10] = system: mice; experiment: Passive Avoidance; format: in vivo, mouse; settings: ICV 20 minutes after training, tested 48 hours after training; compound 4 0.01-10 nmole, NPS 1 nmole; vs aCSF
[11] = target: T3, hNPSR-107I; settings: ref Bernier et al., 2006; cited from earlier work
[12] = target: T4, hNPSR-107N; experiment: Ca+2 mobilization assay, CHO-Gα16 hNPSR-107N cells; format: cell-based; settings: hNPSR 107N cell line
Outline: as §2

[13] = target: T5, human NPS receptor, 107N variant (human) (UniProt Q6W5P4)
T5 sequence: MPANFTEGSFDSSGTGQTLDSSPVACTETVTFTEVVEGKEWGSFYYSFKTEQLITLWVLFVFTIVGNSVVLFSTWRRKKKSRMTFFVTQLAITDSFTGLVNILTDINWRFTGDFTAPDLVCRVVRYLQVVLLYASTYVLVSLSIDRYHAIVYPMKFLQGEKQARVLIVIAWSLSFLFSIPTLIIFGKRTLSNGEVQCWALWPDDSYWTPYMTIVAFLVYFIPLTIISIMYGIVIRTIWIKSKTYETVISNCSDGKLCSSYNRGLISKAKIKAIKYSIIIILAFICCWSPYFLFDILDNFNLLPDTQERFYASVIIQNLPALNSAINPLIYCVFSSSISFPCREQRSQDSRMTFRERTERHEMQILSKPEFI

[14] = target: T6, mouse NPS receptor (mouse) (UniProt Q8BZP8)
T6 sequence: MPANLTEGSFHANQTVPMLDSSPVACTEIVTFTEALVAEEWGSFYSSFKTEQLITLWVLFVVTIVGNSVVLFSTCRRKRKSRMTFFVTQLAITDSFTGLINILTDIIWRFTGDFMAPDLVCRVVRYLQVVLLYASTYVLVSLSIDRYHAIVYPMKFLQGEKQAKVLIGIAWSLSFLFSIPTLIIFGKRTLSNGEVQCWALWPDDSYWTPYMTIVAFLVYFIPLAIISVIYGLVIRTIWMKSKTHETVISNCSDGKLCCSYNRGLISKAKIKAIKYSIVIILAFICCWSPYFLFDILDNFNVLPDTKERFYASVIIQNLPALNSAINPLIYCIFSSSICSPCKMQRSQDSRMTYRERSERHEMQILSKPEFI

[15] = mNPSR cell line, fraction of maximal window for response
[16] = hNPSR 107I cell line, fraction of maximal window for response

7. SerPheAOCAsn-NH2 (peptide)
EC50 of calcium mobilization, CHO-Gα16 hNPSR-107I cells [1]: 436 nM

O=C(NCCN1CCCCC1)N1CCN2C(=O)OC(c3ccccc3)(c3ccccc3)C2C1 (stereo not shown) [RTI-118]
block of compound 4 induced locomotor effects by pretreatment [2]: induced locomotor effects can be blocked; also recorded: this effect is blocked by pretreatment | block of compound 4 effect on marble burying by pretreatment ([3]; RTI-118 20 mg/kg fifteen minutes before compound 4 0.5 nmole): effects of 4 can be blocked; also recorded: blocked by the pretreatment with RTI-118

NCCCC[C@H](NC(=O)[C@H](Cc1ccccc1)NC(=O)[C@@H](N)CO)C(=O)N[C@@H](CC(N)=O)C(N)=O [compound 4, SerPheLysAsn-NH2] (H-SFKN-NH2)
EC50 [4]: 911 ± 86 nM | EC50 [5]: 100 ± 5.3 nM | EC50 [6]: 117 ± 22 nM | EC50 [7]: 3.02 ± 0.74 nM

SFRNGV-NH2 [compound 1, SerPheArgAsnGlyVal-NH2]
EC50 [4]: 13.4 ± 4.8 nM | EC50 [5]: 2.03 ± 0.3 nM | EC50 [6]: 1.95 ± 0.28 nM | cAMP Accumulation EC50 ([6]; hNPSR 107I cell line): comparable potency to NPS | EC50 [8]: 427 nM

SFRNGVGTGMKKTSFQRAKS [NPS, Neuropeptide S]
number of entries into the light-side [9]: Neither NPS nor 4 significantly increased the number of entries into the light-side; also recorded: significantly more entries than compound 4 treated animals | time spent on the light side ([9]; vs aCSF): significantly increased the time spent on the light-side; also recorded: spent significantly more time on the light-side than the compound 4 treated animals | latency to enter the dark compartment [10]: appear to have the same maximal effects; also recorded: significantly increased the latency time | cAMP Accumulation Max [4, 15]: 0.82 | selectivity for the hNPSR-107I over the hNPSR-107N (calcium mobilization EC50) [11]: 5 fold | BIAS (Bias Toward Calcium) ([5]; mNPSR cell line, calcium versus cAMP pathway): 1.00 | Calcium Mobilization Max [5, 15]: 1 | cAMP Accumulation Max [6, 16]: 1 | BIAS (Bias Toward Calcium) ([7]; hNPSR 107I cell line, calcium versus cAMP pathway): 1.00 | Calcium Mobilization Max [7, 16]: 0.96 | cAMP Accumulation Max ([8]; hNPSR 107N cell line, fraction of maximal window for response): 0.97 | number of marbles buried ([3]; 1 nmole ICV, twenty minutes before test, vs aCSF (Figure 5A)): NPS and 4 produce similar effects; also recorded: significantly decreased the number of marbles buried | BIAS (Bias Toward Calcium) ([12]; calcium versus cAMP pathway): 1.00 | Calcium Mobilization Max ([12]; fraction of maximal window for response): 0.97

B1: 3. SerPheArgAsn-NH2 (peptide)
peptide: SFRN-NH2
EC50 of cAMP accumulation, HEK 293T hNPSR-107I cells [1]: 129 nM | EC50 of calcium mobilization, CHO-Gα16 hNPSR-107I cells [1]: 2.43 nM | EC50 of cAMP accumulation, HEK 293T hNPSR-107N cells [13]: > 10000 nM | EC50 of calcium mobilization, CHO-Gα16 hNPSR-107N cells [13]: 998 nM | EC50 of cAMP accumulation, HEK 293T mNPSR cells [14]: 800 nM | EC50 of calcium mobilization, HEK 293T mNPSR cells [14]: 66.6 nM

B2: 2. SerPheArgAsnGly-NH2 (peptide)
peptide: SFRNG-NH2
EC50 of cAMP accumulation, HEK 293T hNPSR-107I cells [1]: 3060 nM | EC50 of cAMP accumulation, HEK 293T hNPSR-107N cells [13]: > 10000 nM | EC50 of cAMP accumulation, HEK 293T mNPSR cells [14]: > 10000 nM | EC50 of calcium mobilization, HEK 293T mNPSR cells [14]: 1010 nM

B3: Neuropeptide S (peptide)
peptide: SFRNGVGTGMKKTSFQRAKS
EC50 of cAMP accumulation, HEK 293T hNPSR-107I cells [1]: 4.19 nM | EC50 of calcium mobilization, CHO-Gα16 hNPSR-107I cells [1]: 0.59 nM | EC50 of cAMP accumulation, HEK 293T hNPSR-107N cells [13]: 48.9 nM | EC50 of calcium mobilization, CHO-Gα16 hNPSR-107N cells [13]: 2 nM | EC50 of cAMP accumulation, HEK 293T mNPSR cells [14]: 3.67 nM | EC50 of calcium mobilization, HEK 293T mNPSR cells [14]: 5.55 nM

B4: 6. SerPheLysCOCF3Asn-NH2 (peptide)
peptide: SFK(trifluoroacetyl)N-NH2
EC50 of calcium mobilization, CHO-Gα16 hNPSR-107I cells [1]: 563 nM

B5: 1. SerPheArgAsnGlyVal-NH2 (peptide)
peptide: SFRNGV-NH2
EC50 of cAMP accumulation, HEK 293T hNPSR-107I cells [1]: 1.95 nM | EC50 of cAMP accumulation, HEK 293T hNPSR-107N cells [13]: 427 nM | EC50 of cAMP accumulation, HEK 293T mNPSR cells [14]: 13.4 nM | EC50 of calcium mobilization, HEK 293T mNPSR cells [14]: 2.03 nM

B6: 4. SerPheLysAsn-NH2 (peptide)
peptide: SFKN-NH2
EC50 of cAMP accumulation, HEK 293T hNPSR-107I cells [1]: 117 nM | EC50 of calcium mobilization, CHO-Gα16 hNPSR-107I cells [1]: 3.02 nM | EC50 of cAMP accumulation, HEK 293T mNPSR cells [14]: 911 nM | EC50 of calcium mobilization, HEK 293T mNPSR cells [14]: 100 nM

B7: 5. SerPheDimethylLysAsn-NH2 (peptide)
peptide: SFK(Me2)N-NH2
EC50 of calcium mobilization, CHO-Gα16 hNPSR-107I cells [1]: 43.5 nM
